# Assay: Toxicity liver stage against HepG2, at 10uM
# Format: cell-based
# Parameters: test concentration 10 uM, cell line HepG2-A16-CD81EGFP
# Conditions: human, HepG2-A16-CD81EGFP cells; read-out: INHIBITION
# In short: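 Uninfected HepG2-A16-CD81EGFP cells, 3 × 10^3 per well, 1536-well, plated on prespotted compound at 10 μM final, parasite-free screening media added to match infected plates; puromycin 10 μM positive, DMSO 0.5% negative; run in parallel with 48 h PbLuc assay at 37 °C, 5% CO2; viability by CellTiter-Glo luminescence, normalized to controls.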
row,SMILES,cytotoxicity at 10 µM
1,CN(C)C(CNC(=O)c1nc(N2CCOCC2)ncc1Cl)c1ccco1 (stereo not drawn),7.96%
2,CCN(CC)CC[C@H]1CN(C(=O)NC2CCCCC2)CC[C@H]1CC(=O)O,7.77%
3,CC(C)NC(=O)NC[C@H]1OC[C@@H](NCc2ccccc2O)[C@@H]1O,-1.69%
4,COc1ccc(CN2CCCCCC2c2cccs2)c(O)c1 (stereo not drawn),3.6%
5,O=C1CC2(CCN(C(=O)c3ccccn3)CC2)Oc2c(Cl)cc(Cl)cc21,1.73%
6,O=C(NCCCn1ccnc1)c1cccnc1OCC(F)(F)F,6.58%
7,CN(C)C(CNc1c(NCc2ccco2)c(=O)c1=O)c1ccccc1 (stereo not drawn),5.16%
8,CN(C)CC1CSCCCN1C(=O)c1cccc(C(F)(F)F)c1 (stereo not drawn),-5.03%
9,CC(C)NC(=O)N1CCC2(CC1)COc1ccccc1S(=O)(=O)N(C)C2,7.02%
10,O=C1CCCN1Cc1ncn2c1CN(C(=O)Cc1ccccc1)CCC2,6.49%
11,Cc1nnn2c1COCC(CNC(=O)c1cnoc1C)C2 (stereo not drawn),-2.69%
12,Cc1cccc(CN2C[C@@H]3CN(C(=O)c4ccnnc4)C[C@@H]3C2=O)c1,-6.89%
13,CCOC(=O)N1CCN(C(=O)c2snnc2-c2ccc(OC)cc2)CC1,3.56%
14,O=C(CSC1CCc2ccccc2NC1=O)NCCc1ccc(O)cc1 (stereo not drawn),-4.25%
15,CC(C)NC(=O)C1CN(C(N)=O)Cc2ccnn2C1 (stereo not drawn),-8.68%
16,CC(C)N1CCN(C(=O)c2[nH]nnc2Nc2ccccc2F)CC1,6.36%
17,CCc1cc(=O)n(CC(=O)N2CCCC2)c(-c2ccccc2)n1,7.25%
18,Cc1ccc(-c2noc(C3CCN3C(=O)c3ccc(=O)[nH]n3)n2)s1 (stereo not drawn),7.53%
19,COc1ccc(CCc2nnc(NC(=O)C3CC34CCC4)s2)cc1OC (stereo not drawn),-0.095%
20,CC(=O)N1CCC(Cc2nccnc2-c2ccnn2C)CC1,-7.3%
21,O=C(O)c1ccc(=O)n(CC(c2ccc(Cl)cc2)N2CCOCC2)c1 (stereo not drawn),2.91%
22,CCNC(=O)Nc1ncc(-c2cccnc2)s1,14.6%

row,SMILES,cytotoxicity at 10 µM
1,Cc1cnn(CCNCc2nccn2CC(F)(F)F)c1,6.51%
2,CC(C(=O)N1CCCC1)S(=O)(=O)Cc1noc(C(C)(C)C)n1 (stereo not drawn),-1.1%
3,Cc1nccc(CNC(=O)NC(c2ncc(C)s2)C2CC2)n1 (stereo not drawn),-0.898%
4,CC(=O)N1CCC(NC(=O)Cc2nc3nc(C)cc(C)n3n2)CC1,8.52%
5,COC(=O)c1cccc(CNC(=O)CCC(F)(F)F)c1,11.6%
6,O=C(Nc1ccccn1)c1ccc(F)c(S(=O)(=O)NC2CC2)c1,4.37%
7,CCn1cnnc1CNC(=O)N(C)Cc1c(F)cccc1Cl,-5.56%
8,NC(=O)NC(=O)C(c1ccccc1)N1CCN(Cc2ccsc2)CC1 (stereo not drawn),1.94%
9,O=C1CCCN1Cc1ccc(C(=O)N2CCCC2c2cccs2)cc1 (stereo not drawn),3.78%
10,CN(C)C1Cc2ccccc2N(S(=O)(=O)c2cccc(C#N)c2)C1 (stereo not drawn),9.89%
11,CCNC(=O)Cc1ccc(NC(=O)NC(CC)c2ccncc2)cc1 (stereo not drawn),-3%
12,CC(CNC(=O)N1CCN(Cc2ccon2)CC1)N(C)C1CC1 (stereo not drawn),-6.74%
13,O=C(c1cc(Cl)c2c(c1)OCO2)N1CCN(c2cnccn2)CC1,6.76%
14,CCN(CC)c1ccc(NS(=O)(=O)c2cnn(CC)c2)cn1,3.07%
15,c1ccc2c(N3CCOC(Cn4cccn4)C3)ncnc2c1 (stereo not drawn),-1.04%
16,Cc1cc(F)ccc1-n1cc(O)c(C(=O)NCC2(O)CCC2)n1,0.477%
17,O=C(c1ccncc1)N1CCN(C(=O)c2coc3ccccc23)CC1,4.27%
18,CC1(C(=O)NCCN2CCCCC2)CCCN1C(=O)c1ccccc1 (stereo not drawn),-6.44%
19,CN(C)CC(NC(=O)c1ccn(C)c(=O)c1)c1ccccc1 (stereo not drawn),-5.85%
20,CN(Cc1ccncc1)C(CO)c1cccc(Br)c1 (stereo not drawn),15.4%
21,CN(C)C(=O)CN1CCN(c2cc(N3CCCC3CO)ncn2)CC1 (stereo not drawn),-1.49%
22,CS(=O)(=O)NCCc1cccc2cccnc12,18.3%

row,SMILES,cytotoxicity at 10 µM
1,CS(=O)(=O)N1CCN(C(=O)c2[nH]c3ccc(Cl)cc3c2Cl)CC1,24.6%
2,COCc1nn(Cc2ccc(Br)s2)c(=O)o1,1.99%
3,Cc1cc(C)c(CNC(=O)NCc2nnc3n2CCCCC3)c(=O)[nH]1,-1.34%
4,CCOCc1ccc(NC(=O)NC2CCCn3nc(CC)nc32)cc1 (stereo not drawn),-7.68%
5,COC(=O)c1cccc(S(=O)(=O)NC(=O)c2ccccc2F)c1,5.79%
6,CCCn1c(O)nnc1SCC1OCCc2ccccc21 (stereo not drawn),4.32%
7,CC(C)CC(C(=O)N1CCCSCC1)N1CCCCC1=O (stereo not drawn),-11%
8,NC(=O)C1CCN(Cc2cccc(NC(=O)c3ccsc3)c2)CC1,18.7%
9,Cc1cccc(C(=O)N2CC[C@@H]3CN(c4ncccn4)CCO[C@@H]3C2)c1,-71.6%
10,CCN1C(=O)[C@]2(CC[C@@H]3CN(S(=O)(=O)CC(C)C)C[C@@H]32)N=C1C,-78.2%
11,Cn1cc(C[C@H]2[C@@H](O)CCN2C(=O)c2ccc[nH]2)cn1,-71.2%
12,Fc1cnc(N2CCC3(CCCN(c4nncs4)C3)C2)nc1 (stereo not drawn),2.15%
13,CN(C)C(=O)[C@H]1C[C@@H]2CCN(Cc3ccncc3)C[C@H]2O1,0.866%
14,Cc1n[nH]c(SCC(=O)N[C@@H](C)C(N)=O)n1,8.07%
15,CCCc1cnc(C)nc1NC(C)Cc1cnccn1 (stereo not drawn),-7.96%
16,Cc1ccc(-c2cnnc(NCC3(N4CCOCC4)CCCC3)n2)o1,-6.79%
17,Cc1ccccc1-n1cc(CNC(=O)CC2C(=O)NCCN2C)cn1 (stereo not drawn),2.4%
18,CN(CC1CCCCO1)c1ncnc2cc(F)ccc12 (stereo not drawn),-2.15%
19,CCn1nc(C)c(C(=O)N2C[C@@H](CN(C)C)[C@@H](CO)C2)c1C,0.44%
20,O=C(CCN1CCCC(CO)(CC2CC2)C1)NCc1cccc(Cl)c1 (stereo not drawn),-1.07%
21,O=C(Cc1ccc(F)cc1Cl)N[C@@H]1CCNC[C@H]1O,-0.918%
22,CCCn1c(C)c(CC(=O)NC(C)(C)CO)c2c1CC(C)(C)CC2=O,-8.97%

row,SMILES,cytotoxicity at 10 µM
1,CCc1nc(C)c(CN2CCN(c3ncnc4c(C)csc34)CC2)[nH]1,17.6%
2,Cc1cccc(C(C(=O)N2CC(c3ccccn3)C2)N(C)C)c1 (stereo not drawn),-13.1%
3,Cc1ccc(CN2CCC(Cc3nnc(CO)n3C)CC2)cc1C,5.19%
4,COc1ccc(F)c(CN2CCCC(O)(CNC3CCCCC3)C2=O)c1 (stereo not drawn),8.28%
5,COc1cccn(Cc2nnc(-c3cccc(F)c3)o2)c1=O,2%
6,Cc1[nH]c(=O)[nH]c(=O)c1CN1CCCC(CCc2ccc(F)c(F)c2)C1 (stereo not drawn),1.4%
7,CN(CCCc1nccn1C)C(=O)C1CCN(C(=O)C2CCC2)CC1,-7.12%
8,C=C(C)COc1ccccc1C(=O)N(C)C(C)c1c(C)n[nH]c1C (stereo not drawn),3.23%
9,Cc1nc2c(c(=O)n1C)CCN(C(=O)CCc1ccccn1)CC2,14%
10,CC(C)n1cnnc1CN(C)C(=O)C1CCCN(CC(N)=O)C1 (stereo not drawn),1.05%
11,CC(C)NC(=O)[C@@H]1C[C@H](N)CN1C(=O)c1cc2c([nH]c1=O)CCCC2,10.5%
12,COc1ccc2c(c1)OCC(CNC(=O)c1ccncc1)C2 (stereo not drawn),-8.63%
13,CNc1cc(C2CCCN2C(=O)c2ccc3oc(=O)n(C)c3c2)ccn1 (stereo not drawn),1.68%
14,Cc1cncc(C2CCCN(C(=O)c3cccn3C)C2)n1 (stereo not drawn),2.14%
15,CC(NC(=O)NCc1cccc(F)c1)(C(=O)O)c1ccco1 (stereo not drawn),-3.33%
16,COc1c(CNCc2ccc3c(c2)OCO3)c(C(C)C)nn1C,0.745%
17,CC(C)c1nn(C)c(N2CCOCC2)c1CNC(C)c1ccco1 (stereo not drawn),-5.93%
18,Cc1cc(C(=O)N2CCCC2c2noc(C(C)C)n2)c(C)o1 (stereo not drawn),-3.54%
19,COc1ccccc1CC(=O)N1CCCC(CNS(C)(=O)=O)C1 (stereo not drawn),0.691%
20,Cc1cc(C(=O)NCc2ccnc(N3CCOCC3)c2)c(C)s1,-0.426%
21,CC(C)c1ccc(OCCC(=O)N2CCCC(C(N)=O)C2)cc1 (stereo not drawn),-11.7%
22,Cc1cc(C)n(CC2CCCCN2C(=O)CCc2ccncc2)n1 (stereo not drawn),2.1%

row,SMILES,cytotoxicity at 10 µM
1,Cc1ccc(NC2CCN(C(=O)COc3cccc(F)c3)CC2)nn1,3.11%
2,COCCOc1ccccc1C(=O)NCCN(C)C(C)C,0.449%
3,O=C(CCc1ccc(Cl)s1)N1CCCC(n2cncn2)C1 (stereo not drawn),-7.7%
4,Cc1cnc(CN2CCCC2c2noc(C)n2)cn1 (stereo not drawn),3.78%
5,CCC(CC)NC(=O)Cn1nc(C)nc1-c1ccccc1,-7.22%
6,Cc1cc(C(=O)N2CCCC(n3cncn3)C2)c(C)n1C1CC1 (stereo not drawn),-3.32%
7,CCn1c(C)nnc1CN(C)C1CCN(CCc2ccncc2)C1 (stereo not drawn),3.97%
8,Cn1cncc1CN1CCC2(CC1)COCCN(S(C)(=O)=O)C2,4.73%
9,COCCNC(=O)[C@@H]1C[C@@H]2CCN(c3ncccn3)C[C@H]2O1,-2.48%
10,COCCNC(=O)C(C)N1CCN(C)CC1 (stereo not drawn),-1.21%
11,O=C(c1ccno1)N1CC[C@@H]2O[C@H](COCCN3CCCC3)CC[C@@H]21,-79.1%
12,O=C(c1ccsc1)N1C[C@H]2CN(Cc3cccnc3)C(=O)[C@H]2C1,-5.15%
13,Fc1cnc(N2CCCn3cnc(COc4cccnc4)c3C2)nc1,1.42%
14,COc1ccc(CN2CC[C@H]3[C@H](CO[C@H]3CNC(=O)N(C)C)C2)cc1,6.96%
15,CN(C)[C@@H]1CCN(C(=O)CC2CC2)[C@H]1Cc1cnn(C)c1,-67.3%
16,CN(C)C(=O)COCc1cncc2c1CCN(C1CCOCC1)C2,9.66%
17,CC(C)n1cnc2c1C(C(=O)N(C)C)N(Cc1ccccc1)CC2 (stereo not drawn),-2.56%
18,CC(=O)N1C[C@H]2CC[C@@H](C1)N(Cc1ccc(Cn3cccn3)cc1)C2,0.0531%
19,Nc1cc(C(=O)N2C[C@@H]3CC[C@H]2CN(Cc2cccnc2)C3)ccn1,0.624%
20,CC(=Cc1ccccc1)CNCc1cccc(C(N)=O)c1,6.03%
